Data published in ChEMBL document CHEMBL4219197, “Synthesis, biological evaluation and SAR of naftopidil-based arylpiperazine derivatives” (Bioorg Med Chem Lett, 2018).

What was measured:
[1] = tested on: LNCaP; test: Cytotoxicity against human LNCAP cells assessed as growth inhibition after 24 hrs by CCK8 assay; assay type: functional, cell-based
Method in brief: (§1)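 Cells (PC-3, LNCaP, DU145, normal prostate […] WPMY-1) exposed 24 h to escalating concentrations; viability by CCK-8 read-out as percent of control; IC50 derived.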

[2] = Cytotoxicity against human WPMY-1 cells assessed as growth inhibition after 24 hrs by CCK8 assay; assay type: cell-based; settings: WPMY-1, 24 h; method in brief: as §1
[3] = tested on: PC-3; test: Cytotoxicity against human PC3 cells assessed as growth inhibition after 24 hrs by CCK8 assay; assay type: functional, cell-based; settings: PC-3, 24 h; method in brief: as §1
[4] = tested on: DU-145; test: Cytotoxicity against human DU145 cells assessed as growth inhibition after 24 hrs by CCK8 assay; assay type: functional, cell-based; settings: DU-145, 24 h; method in brief: as §1
[5] = target: T1, Alpha-1A adrenergic receptor (Homo sapiens, UniProt P35348); test: Antagonist activity at alpha 1A adrenergic receptor (unknown origin) by luciferase reporter gene assay; assay type: functional
T1 sequence (P35348 whole entry): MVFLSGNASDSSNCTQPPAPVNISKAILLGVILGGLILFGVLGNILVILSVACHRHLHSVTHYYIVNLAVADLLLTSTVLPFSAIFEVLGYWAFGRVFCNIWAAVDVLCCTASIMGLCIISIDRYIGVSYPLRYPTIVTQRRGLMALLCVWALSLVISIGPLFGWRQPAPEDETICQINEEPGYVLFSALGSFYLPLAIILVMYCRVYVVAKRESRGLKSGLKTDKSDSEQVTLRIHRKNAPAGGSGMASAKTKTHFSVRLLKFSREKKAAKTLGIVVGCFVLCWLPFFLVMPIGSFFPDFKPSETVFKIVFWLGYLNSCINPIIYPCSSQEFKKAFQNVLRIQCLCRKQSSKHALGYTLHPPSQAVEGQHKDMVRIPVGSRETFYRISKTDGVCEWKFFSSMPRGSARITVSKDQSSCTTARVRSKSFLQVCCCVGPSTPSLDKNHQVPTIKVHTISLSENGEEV
Method in brief: (§2)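 Dual-luciferase reporter assay measuring antagonism at α1A, α1B and α1D adrenoceptor subtypes. IC50 values are means of three experiments.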

[6] = target: T2, Alpha-1D adrenergic receptor (Homo sapiens, UniProt P25100); test: Antagonist activity at alpha 1D adrenergic receptor (unknown origin) by luciferase reporter gene assay; assay type: functional; method in brief: as §2
T2 sequence (P25100 whole entry): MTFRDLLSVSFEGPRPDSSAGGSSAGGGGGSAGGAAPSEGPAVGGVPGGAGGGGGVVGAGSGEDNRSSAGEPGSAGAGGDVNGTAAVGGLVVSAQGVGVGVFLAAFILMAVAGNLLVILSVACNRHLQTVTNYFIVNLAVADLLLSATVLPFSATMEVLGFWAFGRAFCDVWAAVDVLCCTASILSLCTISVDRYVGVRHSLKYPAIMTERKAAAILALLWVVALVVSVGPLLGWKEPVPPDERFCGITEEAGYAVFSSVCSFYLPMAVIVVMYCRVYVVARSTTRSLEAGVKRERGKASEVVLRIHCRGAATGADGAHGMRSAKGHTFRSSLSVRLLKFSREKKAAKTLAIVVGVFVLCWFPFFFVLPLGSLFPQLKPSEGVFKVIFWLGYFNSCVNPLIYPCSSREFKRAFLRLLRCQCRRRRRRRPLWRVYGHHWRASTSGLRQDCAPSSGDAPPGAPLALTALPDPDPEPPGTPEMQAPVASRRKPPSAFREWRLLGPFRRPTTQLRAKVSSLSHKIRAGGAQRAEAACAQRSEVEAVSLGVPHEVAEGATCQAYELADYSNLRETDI

[7] = tested on: DU-145; test: Potency index, ratio of naftopidil IC50 to compound IC50 for human DU145 cells; assay type: functional
[8] = target: T3, Alpha-1B adrenergic receptor (Homo sapiens, UniProt P35368); test: Antagonist activity at alpha 1B adrenergic receptor (unknown origin) by luciferase reporter gene assay; assay type: functional; method in brief: as §2
T3 sequence (P35368 whole entry): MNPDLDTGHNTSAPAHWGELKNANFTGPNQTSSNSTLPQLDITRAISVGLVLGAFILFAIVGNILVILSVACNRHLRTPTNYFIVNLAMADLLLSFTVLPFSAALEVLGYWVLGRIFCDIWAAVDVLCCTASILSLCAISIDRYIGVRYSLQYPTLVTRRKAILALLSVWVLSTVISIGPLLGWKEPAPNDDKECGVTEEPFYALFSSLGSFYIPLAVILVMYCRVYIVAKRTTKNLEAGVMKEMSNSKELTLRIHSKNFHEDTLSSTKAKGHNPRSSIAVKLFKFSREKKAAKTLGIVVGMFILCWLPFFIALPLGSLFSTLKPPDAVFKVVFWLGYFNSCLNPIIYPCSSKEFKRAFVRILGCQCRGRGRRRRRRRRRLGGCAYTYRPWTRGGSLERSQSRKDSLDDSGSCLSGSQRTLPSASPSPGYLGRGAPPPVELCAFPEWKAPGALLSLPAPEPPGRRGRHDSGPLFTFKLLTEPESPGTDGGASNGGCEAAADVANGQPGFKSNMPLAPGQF

| Compound | IC50 [1] | IC50 [2] | IC50 [3] | IC50 [4] | IC50 [5] | IC50 [6] | Ratio IC50 [7] | IC50 [8] |
| --- | --- | --- | --- | --- | --- | --- | --- | --- |
| Clc1cccc(N2CCN(CCc3ccc(COc4ccc5c(c4)CCCC5)cc3)CC2)c1Cl | 3.06 µM | > 50 µM | > 50 µM | 23.1 µM |  |  |  |  |
| Cc1ccc(Cl)cc1N1CCN(CCc2ccc(COc3ccc4c(c3)CCCC4)cc2)CC1 | 7.81 µM | > 50 µM | > 50 µM | > 50 µM |  |  |  |  |
| Cl.Cl.Clc1cccc(N2CCN(CCc3ccc(COc4ccc5c(c4)CCCC5)cc3)CC2)c1 | 17.3 µM | > 50 µM | 46.7 µM | 0.86 µM | 1.21 µM | 0.287 µM | 40 | 0.998 µM |
| Fc1ccc(N2CCN(CCc3ccc(COc4ccc5c(c4)CCCC5)cc3)CC2)c(F)c1 | 4.4 µM | > 50 µM | > 50 µM | > 50 µM |  |  |  |  |
| Cl.c1ccc(C2CCN(CCc3ccc(COc4ccc5c(c4)CCCC5)cc3)CC2)cc1 | 3.94 µM | > 50 µM | 10.5 µM | 0.95 µM | 0.568 µM | 0.453 µM | 36 | 0.673 µM |
| Cc1ccc(N2CCN(CCc3ccc(COc4ccc5c(c4)CCCC5)cc3)CC2)cc1 | > 50 µM | > 50 µM | > 50 µM | 25.1 µM |  |  |  |  |
| N#Cc1ccccc1N1CCN(CCc2ccc(COc3ccc4c(c3)CCCC4)cc2)CC1 | 1.99 µM | > 50 µM | 32 µM | 29.7 µM |  |  |  |  |
| Clc1ccc(N2CCN(CCc3ccc(COc4ccc5c(c4)CCCC5)cc3)CC2)cc1 | > 50 µM | > 50 µM | > 50 µM | > 50 µM |  |  |  |  |
| FC(F)(F)c1ccc(N2CCN(CCc3ccc(COc4ccc5c(c4)CCCC5)cc3)CC2)cc1 | > 50 µM | > 50 µM | > 50 µM | > 50 µM |  |  |  |  |
| COc1cccc(N2CCN(CCc3ccc(COc4ccc5c(c4)CCCC5)cc3)CC2)c1 | 8.02 µM | 29.1 µM | 2.84 µM | 28.1 µM |  |  |  |  |
| Clc1ccccc1N1CCN(CCc2ccc(COc3ccc4c(c3)CCCC4)cc2)CC1 | 4.68 µM | > 50 µM | 31.3 µM | > 50 µM |  |  |  |  |
| CC(C)(C)NC(=O)[C@H]1CC[C@H]2[C@@H]3CC[C@H]4NC(=O)C=C[C@]4(C)[C@H]3CC[C@]12C [FINASTERIDE] | 14.5 µM |  | 17.8 µM | 13.5 µM |  |  |  |  |
| COc1ccccc1N1CCN(CC(O)COc2cccc3ccccc23)CC1 (configuration not stated) [NAFTOPIDIL] |  | > 50 µM | 42.1 µM |  |  |  |  |  |
